Screening results deposited in PubChem BioAssay by The Scripps Research Institute Molecular Screening Center.
Most compounds without a hit are left out; they make up all but 1.2% or so of the library.
GalR3 antag: human GalR3 antagonism | AID 651719 | inhibition, % at 3 µM | O60755 | HEK293 GalR3-CNG cAMP membrane potential fluorescence; galR3 body fused to GalR1 C-terminus | 360,000 tested, 0.44% active;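 active means inhibition above the screen-wide average plus 3 SD, cut at about 13% in these data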;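 further: forskolin and galanin both at EC90 stimulate the cells; cAMP rise reported by CNG channel membrane potential dye signal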
Target sequence (O60755 1-299 limits assumed): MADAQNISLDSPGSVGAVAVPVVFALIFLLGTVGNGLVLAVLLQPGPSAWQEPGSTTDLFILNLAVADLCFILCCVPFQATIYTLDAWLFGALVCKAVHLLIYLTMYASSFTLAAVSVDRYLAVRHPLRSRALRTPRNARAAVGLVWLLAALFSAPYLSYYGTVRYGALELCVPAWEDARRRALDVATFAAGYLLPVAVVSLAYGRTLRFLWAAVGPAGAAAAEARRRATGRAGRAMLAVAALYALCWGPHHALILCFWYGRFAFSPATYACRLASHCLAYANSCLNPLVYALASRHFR
ASAP1 inh: inhibitors of human ASAP1 ArfGAP activity; Q9ULH1; ASAP1-stimulated ARF1 GTP hydrolysis, GDP FP detection; inhibition, % at 16.5 µM; 360,000 tested, 0.19% active; in the data active means inhibition above about 25%
ARFGAP1 inh: rat ARFGAP1 inhibition | Q62848 | Arfgap1-stimulated ARF1 GTP hydrolysis, GDP FP detection | inhibition, % at 16.5 µM | 360,000 tested, 0.26% active;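 active means inhibition above a per-plate limit, mean inhibition of low control wells plus 3 SD, cut at about 25% in these data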
Target sequence (Q62848 1-136 limits assumed): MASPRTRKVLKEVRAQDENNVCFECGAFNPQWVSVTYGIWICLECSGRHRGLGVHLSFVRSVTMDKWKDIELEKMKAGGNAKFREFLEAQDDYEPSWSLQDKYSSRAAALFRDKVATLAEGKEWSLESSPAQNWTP
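Material: truncated rat Arfgap1 GAP domain; Incubation: compound-enzyme preincubation 20 min, reaction 120 min, detection 60 min, 25 °C; Read-out: percent inhibition of Arfgap1-stimulated GTP hydrolysis; Technique: FP, GDP Alexa 633 tracer displaced from anti-GDP antibody, 620/688 nm; Controls: No-Arfgap1 wells (100%) versus DMSO full-reaction wells (0%); Replication: single well per compound.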
Rin1 Abl inh: human Rin1-Abl interaction inhibition; P00519+Q13671; TR-FRET Rin1/Abl binding, biochemical; inhibition, % at 7.35 µM; 360,000 tested, 0.4% active; in the data active means inhibition above about 5%, passing the limit was not always enough
Rin1-Abl confirm: confirmation of inhibitors of human Rin1-Abl interaction; shares compounds with Rin1 Abl inh; TR-FRET Rin1-Abl binding, purified proteins; inhibition, % at 7.35 µM; 1,300 tested, 49% active; AID 602124
GFP quench: counter-screen for Rin1-Abl inhibitors: GFP fluorescence quenchers. shares compounds with Rin1 Abl inh. inhibitors/quenchers counterscreen. inhibition, % at 6.75 µM. 1,300 tested, 8.5% active. AID 602125;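 further: ABL1-eGFP fusion protein alone without its partner RIN1-SBP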
GFP quench dose: counter-screen for Rin1-Abl inhibitors: GFP quenchers, dose response; shares compounds with Rin1 Abl inh; GFP fluorescence interference/quenching counterscreen; IC50, µM; 230 tested, under 10 active; AID 602182; call rule not given here;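 further: ABL1-eGFP fusion protein alone without its RIN1 binding partner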
Numbers stand for hits; n = inactive; x = no result shown. Unless noted, no stated cut-off is given here; in the data, active means inhibition above about 6.5%; inactive means the rest.

SMILES | GalR3 antag | ASAP1 inh | ARFGAP1 inh | Rin1 Abl inh | Rin1-Abl confirm | GFP quench | others
Cc1ccsc1C(=O)NNC(=O)c1ccc(NS(=O)(=O)c2cccs2)cc1 | n | n | n | 10 | n | n
CN(Cc1cnccn1)C(=O)C1CCC(=O)N(CCc2ccccc2)C1 (stereo not given) | n | n | n | 24.8 | 29.4 | n | GFP quench dose=n
O=C(NC1CCCC1)[C@@H]1CCCN1C(=O)[C@@H](NC(=O)N1CCOCC1)C1CCCCC1 | n | n | n | x | x | x
C[C@H](CO)N1C[C@H](C)[C@@H](CN(C)Cc2ccc(Oc3ccccc3)cc2)Oc2c(NC(=O)c3ccncc3)cccc2C1=O | n | n | n | 30 | 28 | n
Cc1cccc(C2=CC(=O)CC(C)(C)C2=O)c1 | n | n | n | x | x | x
C#CCOCCOCCOCCNc1nc(N2CCN(C(=O)CCCCCCCCCCNC(=O)Cn3cc(CCCCCN)nn3)CC2)nc(N2CCN(C(=O)CCCCCCCCCCNC(=O)[C@H](CO)n3cc(CCCCCN)nn3)CC2)n1 | x | x | x | n | x | x
COc1ccc(N2C[C@@]3(O)CC[C@@H](O)[C@@H](OC)[C@@H]3[C@@]2(C)[C@H](O)CC=C(C)C)cc1 | n | n | n | x | x | x
O=C(N[C@@H](Cc1ccccc1)C(=O)O)c1ccc(C(F)(F)F)cc1 | n | n | n | n | x | x
COc1ccc(CC(=O)Nc2ccc(S(=O)(=O)N3CCCCC3)cc2)cc1OC | n | n | n | 10 | 6.7 | n
CCN(CC)Cc1cc(O)c(CN(CC)CC)cc1O | n | n | n | 11.0 | n | n
C[C@@H]1C=CCCO[C@]12C(=O)N(Cc1ccc(F)cc1)c1ccccc12 | n | n | n | x | x | x
O=C(NCc1ccc(F)cc1)C1CCN(S(=O)(=O)N2CCOCC2)CC1 | n | n | n | 8.4 | n | n
COc1ccc(-c2cc(C)no2)cc1S(=O)(=O)N1CCN(c2cccc(C)c2)C(C)C1 (stereo not given) | n | n | n | n | x | x
C#CCOCCOCCOCCNc1nc(N2CCOCC2)nc(N2CCN(C(=O)CCCCCCCCCCNC(=O)[C@H](CO)n3cc(CCCCCN)nn3)CC2)n1 | n | n | n | 9.9 | 9.8 | n
Cc1cccc(NC(=O)C(c2ccccc2Cl)N2CCOCC2)c1 (stereo not given) | n | n | n | 8.2 | n | n
CCC1C(=O)NCCN1C(=O)c1ccc(OC)c(OC2CCN(C(C)=O)CC2)c1 (stereo not given) | n | n | n | 8.4 | n | n
C[C@H](CO)N1C[C@H](C)[C@@H](CN(C)Cc2ccc(-c3ccccc3)cc2)Oc2c(NS(=O)(=O)c3ccc(F)cc3)cccc2C1=O | n | n | n | 9.1 | 9.2 | n
Nc1nnc(CCCCc2cccs2)o1 | n | n | n | 7.6 | n | n
CCCOc1ccc(/C=N\NC(=O)CCc2n[nH]c(=O)[nH]c2=O)cc1OC | n | n | n | 7.8 | 8.8 | n
CCOC(=O)C1CCN(Cc2oc(CO)cc(=O)c2O)CC1 | n | n | n | 14 | n | n
O=C(OCCc1cc2ccccc2c(=O)o1)N1CCOCC1 | n | n | n | 11.6 | n | n
CCCCc1c(-c2ccccc2OC)ncn1Cc1ccc(C)cc1 | n | n | n | x | x | x
COc1cc(Cl)ccc1OCc1cc(C(=O)N2CCCCC2c2cccnc2)no1 (stereo not given) | n | n | n | 10.2 | n | n
CC(C)c1[nH]nc2c1C(c1cccc(C(F)(F)F)c1)NC2=O (stereo not given) | n | n | n | x | x | x
Cc1ccc(CSc2sc(C(=O)c3ccccc3)c(N)c2C#N)cc1 | n | n | n | n | x | x
SMILES | GalR3 antag | ASAP1 inh | ARFGAP1 inh | Rin1 Abl inh | Rin1-Abl confirm | GFP quench | others
COc1cc2c(cc1OC)CN(CC(=O)Nc1cccc(C)c1)CC2 | n | n | n | 6.5 | n | n
COc1cc(/C=N/NC(=O)CSc2ccccn2)ccc1O | n | n | n | n | x | x
Cc1ccccc1C(=O)N(C)[C@H]1C[C@H]2c3[nH]c4c(-c5ccccc5)cccc4c3CCN2C(=O)[C@H]1[C@H](C)O | n | n | n | x | x | x
CCOC(=O)c1ccccc1NC(=O)c1cccc([N+](=O)[O-])c1 | n | n | n | 9.8 | n | n
OCC1OC(n2cnc3c(NCc4ccccc4O)ncnc32)C(O)C1O (stereo not given) | n | n | n | 20 | 17 | n | GFP quench dose=n
CCCCCn1c(=O)[nH]c2cc(C(=O)NCc3ccc4c(c3)OCO4)ccc2c1=O | n | n | n | n | x | x
COC(=O)[C@]12C[C@H](CC(=O)N3CCN(C(=O)C4CC4)CC3)C(=O)N(Cc3ccccc3)C1=C[C@H](C1CCCC1)O[C@@H]2C | n | n | n | x | x | x
CC(=O)c1ccccc1C(=O)N1CCCC(CCC(=O)N2CCN(c3ccccn3)CC2)C1 (stereo not given) | n | n | n | 7.9 | n | n
COc1ccccc1CCn1cnc(-c2ccccc2F)c1CC(C)C | n | n | n | x | x | x
COC(=O)c1cc2c(c3c4cc(F)ccc4n(S(=O)(=O)c4ccc(C)cc4)c13)C(=O)N(Cc1ccc(N(C)C)cc1)C2 | n | n | n | x | x | x
CCOc1cc(OCC)cc(C(=O)N2CCC[C@@H]2C(=O)N2CCC[C@@H]2C(=O)NCc2cccc(OC)c2)c1 | n | n | n | x | x | x
O=C1CCC([N+](=O)[O-])C(c2ccc(C(F)(F)F)cc2)N1 (stereo not given) | n | n | n | 8.2 | n | n
CN(C)c1cccc2c(S(=O)(=O)NCC3CCN(C(=O)C(=O)c4cccs4)CC3)cccc12 | n | n | n | x | x | x
c1ccc(Cc2cnc(N3CCN(Cc4cccc(-c5ccsc5)n4)CC3)nc2)cc1 | n | n | n | x | x | x
CCCOc1ccc(/C=N/NC(=O)CSc2ccccn2)cc1OC | n | n | n | 16 | 22 | n | GFP quench dose=n
NC(=S)NNc1ccnc2cc(Cl)ccc12 | n | n | n | n | x | x
O=C(c1cc(COc2ccc3ncccc3c2)on1)N1CCCC(O)C1 (stereo not given) | n | n | n | n | x | x
OC(c1ccc(F)cc1)c1nc(-c2cc3ccccc3o2)cs1 (stereo not given) | n | n | n | n | x | x
NC(=O)C1CCN(C(=O)c2cnn(-c3ccccc3)c2NC(=O)c2cccc(F)c2)CC1 | n | n | n | 23 | n | n
O=C(NCCCO)c1ccc2nc(-c3ccco3)c(-c3ccco3)nc2c1 | n | n | n | 11.2 | n | 11.4
CC1(C(=O)NCc2ccc(C(F)(F)F)cc2)CCN1Cc1cc2ccccc2o1 (stereo not given) | n | n | n | 9.0 | n | n
Cc1ccc(S(=O)(=O)c2nnn3c2nc(N2CCOCC2)c2ccccc23)cc1C | n | n | n | n | x | x
O=c1c2ccccc2ncn1Cc1ccc(Cl)c(Cl)c1 | n | n | n | 6.3 | n | n
CC(C)CC(NC(=O)OCc1ccccc1)C(=O)NCC(=O)NCC(=O)OCc1ccccc1 (stereo not given) | n | n | n | x | x | x
Nc1ncnc2c1ncn2[C@@H]1O[C@H](C(=O)N[C@@H](CCc2ccccc2)C(=O)N2CCN(C(=O)N3CCOCC3)CC2)[C@@H](O)[C@H]1O | n | n | n | x | x | x
COc1cc(C(=O)Nc2ccc(S(=O)(=O)N3CCOCC3)cc2)c([N+](=O)[O-])cc1OC | n | n | n | 11 | n | n
